Series [1] deals with Rattus norvegicus. The series can be described thus: Antiinflammatory activity in po dosed Freund's complete adjuvant-induced Lewis rat arthritis model assessed as reduction in onset of arthritis. It is filed as functional, organism-based. The essentials: (§1)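 Male Lewis rats were inoculated with Mycobacterium butyricum in incomplete Freund's adjuvant. Oral dosing was daily and preventative, running from day 0 to day 21. Onset and progression of arthritis were followed, and ED50 was estimated from the dose response.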

Series [2] is described as follows: Clearance in Sprague-Dawley rat at 1 mg/kg, iv. The following applies: in vivo. It is filed as ADME, organism-based. Further details: dose 1 mg/kg, route intravenous. An outline of the steps: (§2)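 Male Sprague-Dawley rats received a single intravenous (1 mg/kg) or oral (10 or 50 mg/kg) dose. Plasma pharmacokinetic parameters were derived from these profiles.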

Series [3] concerns Blood. The series can be described thus: Antiinflammatory activity in Sprague-Dawley rat whole blood assessed as inhibition of LPS-induced TNFalpha production.
The nature of series [4]: Tmax in Sprague-Dawley rat at 50 mg/kg, po. It is filed as ADME, organism-based. Also noted: dose 50 mg/kg, route oral. The following applies: in vivo. The essentials:
as §2

Series [5] has as its system Rattus norvegicus. The series can be described thus: Antiinflammatory activity in Sprague-Dawley rat assessed as carrageenan-induced paw edema at 30 mg/kg, po administered as a single dose 2 hrs before carrageenan challenge measured 4 hrs post carrageenan challenge by plethysmometry relative to control.
The target of series [6] is T1, Glucocorticoid receptor (Homo sapiens, UniProt P04150).
T1 sequence (P04150 whole entry): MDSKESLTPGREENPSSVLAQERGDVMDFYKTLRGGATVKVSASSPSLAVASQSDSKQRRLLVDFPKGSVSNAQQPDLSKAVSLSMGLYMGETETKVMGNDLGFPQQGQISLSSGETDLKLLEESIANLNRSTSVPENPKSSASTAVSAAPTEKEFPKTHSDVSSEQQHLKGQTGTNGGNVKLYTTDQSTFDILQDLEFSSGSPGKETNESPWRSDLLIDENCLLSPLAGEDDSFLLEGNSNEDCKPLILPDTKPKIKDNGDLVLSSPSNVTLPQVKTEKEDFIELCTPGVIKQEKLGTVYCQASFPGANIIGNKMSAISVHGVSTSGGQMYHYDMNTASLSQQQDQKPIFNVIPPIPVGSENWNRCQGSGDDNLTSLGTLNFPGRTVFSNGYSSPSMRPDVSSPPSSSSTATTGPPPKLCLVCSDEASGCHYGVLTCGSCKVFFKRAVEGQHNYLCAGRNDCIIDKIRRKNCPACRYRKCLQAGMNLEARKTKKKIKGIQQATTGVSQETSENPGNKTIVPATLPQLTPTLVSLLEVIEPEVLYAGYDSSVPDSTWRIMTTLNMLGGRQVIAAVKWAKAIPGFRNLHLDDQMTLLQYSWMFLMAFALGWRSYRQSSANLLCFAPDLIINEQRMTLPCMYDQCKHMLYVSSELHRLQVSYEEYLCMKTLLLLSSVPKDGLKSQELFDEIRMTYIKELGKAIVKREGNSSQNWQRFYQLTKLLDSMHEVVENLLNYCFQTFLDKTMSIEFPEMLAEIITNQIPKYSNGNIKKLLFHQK
The series can be described thus: Transactivation activity at GR-alpha in human NP1 Hela cells assessed as induction of GAL4-DBD after 20 hrs by luciferase reporter gene assay. It is filed as cell-based.

The target of series [7] is T1, Glucocorticoid receptor. Description: Transactivation activity at glucocorticoid receptor alpha human 13D3/Huh7 cells assessed as induction of TAT activity after 4 hrs by spectrophotometry. It is filed as cell-based, Huh-7.
Series [8] relates to Rattus norvegicus. The series can be described thus: Antiinflammatory activity in po dosed Freund's complete adjuvant-induced Lewis rat arthritis model assessed as reduction in paw swelling administered once daily for 21 days. The following applies: 504 h. It is filed as functional. An outline of the steps: as §1
Series [9] in a line: Cmax in Sprague-Dawley rat at 50 mg/kg, po. It is filed as ADME, organism-based. Also noted: dose 50 mg/kg, route oral. The following applies: in vivo. An outline of the steps: as §2
The subject of series [10] is Blood. Description: Antiinflammatory activity in human whole blood assessed as inhibition of IL-1beta-induced IL-8 production after overnight incubation by ELISA. It is filed as functional, tissue-based. An outline of the steps: (§3)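 Whole blood from two donors per experiment was collected into ACD-A. Compounds were added and the blood was incubated about 20 h at 37 °C under 5% CO2. Blood was then stimulated for 5 h with LPS (final 100 ng/mL, for TNFα) or IL-1β (final 10 ng/mL, for IL-8). Plasma TNFα or IL-8 was measured by ELISA. Efficacy was expressed as % of dexamethasone, and values are means of at least two experiments.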
Background: An ELISA detects its analyte on a solid surface through an enzyme-linked reagent.

A short description of series [11]: Oral bioavailability in Sprague-Dawley rat at 10 mg/kg. The following applies: in vivo. It is filed as ADME, organism-based. The essentials:
as §2

For series [12], the system named is Blood. The series can be described thus: Antiinflammatory activity in human whole blood assessed as inhibition of LPS-induced TNFalpha production after overnight incubation by ELISA relative to Dexamethasone. It is filed as functional. An outline of the steps: as §3
Series [13] deals with MG-63. Description: Induction of glutamine synthase expression in human MG63 cells after overnight incubation by spectrophotometry. It is filed as cell-based.
For series [14], the target named is T2, Progesterone receptor (Homo sapiens, UniProt P06401).
T2 sequence (P06401 whole entry): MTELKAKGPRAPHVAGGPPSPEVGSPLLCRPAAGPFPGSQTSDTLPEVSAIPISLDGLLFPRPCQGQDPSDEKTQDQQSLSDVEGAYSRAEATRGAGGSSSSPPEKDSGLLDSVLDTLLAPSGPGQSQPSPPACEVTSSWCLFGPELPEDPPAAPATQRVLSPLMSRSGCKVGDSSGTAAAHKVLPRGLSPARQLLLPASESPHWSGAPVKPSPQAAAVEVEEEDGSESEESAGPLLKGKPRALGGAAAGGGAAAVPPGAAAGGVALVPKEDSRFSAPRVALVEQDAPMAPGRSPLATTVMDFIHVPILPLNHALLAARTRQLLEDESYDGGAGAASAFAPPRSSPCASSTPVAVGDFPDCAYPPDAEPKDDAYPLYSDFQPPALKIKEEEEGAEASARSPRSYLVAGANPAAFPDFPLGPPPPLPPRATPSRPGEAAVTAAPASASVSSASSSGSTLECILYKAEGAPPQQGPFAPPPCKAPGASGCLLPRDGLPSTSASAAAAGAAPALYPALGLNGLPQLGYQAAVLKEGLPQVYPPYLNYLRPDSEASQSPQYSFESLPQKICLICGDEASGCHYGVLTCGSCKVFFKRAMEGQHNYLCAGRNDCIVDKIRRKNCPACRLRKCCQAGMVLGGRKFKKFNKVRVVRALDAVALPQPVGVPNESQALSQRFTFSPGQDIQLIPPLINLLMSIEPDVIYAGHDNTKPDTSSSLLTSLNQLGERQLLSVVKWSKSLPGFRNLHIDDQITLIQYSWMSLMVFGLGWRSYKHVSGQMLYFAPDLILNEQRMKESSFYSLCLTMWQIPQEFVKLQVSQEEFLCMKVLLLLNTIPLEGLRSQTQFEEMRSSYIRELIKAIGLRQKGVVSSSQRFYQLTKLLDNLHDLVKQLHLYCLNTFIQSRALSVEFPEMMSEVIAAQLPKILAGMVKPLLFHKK
The series can be described thus: Displacement of fluorescently labeled ligand from progesterone receptor by fluorescence polarization assay. A general note: In fluorescence polarisation assays a small probe gives low polarisation when free and higher when bound to something large.

Series [15] concerns the target T1, Glucocorticoid receptor. Description: Displacement of GS-red from glucocorticoid receptor by fluorescence polarization assay.
In series [16] the test system is Blood. The series can be described thus: Antiinflammatory activity in human whole blood assessed as inhibition of TNF-alpha-induced IL-8 production after overnight incubation by ELISA relative to dexamethasone. It is filed as functional.

Each structure is given as a SMILES string.

By clearance is commonly meant the rate of elimination divided by the concentration. Low values mean inefficient removal, high ones efficient removal. In general, EC50 refers to the concentration at which the effect is half-maximal. One may read the Tmax as the time at which the peak concentration occurs. Broadly, the ED50 is the dose that gives a 50% effect, or the effect in half of the subjects. The Cmax is the peak of the concentration-time curve. One may read the bioavailability as dose-corrected exposure relative to a reference, in per cent. A high value points to much systemic uptake. In general, Ki refers to a measure of affinity in units of concentration, obtained from inhibition or displacement. Lower therefore signals tighter binding.

As to `CCN(C)C(=O)c1ccc(-c2ccc3c(n2)Oc2ccccc2[C@@H]3C(C)(C)C(=O)Nc2nncs2)cc1F`, the Activity entry in series [1] was “Dose-dependent effect”. Besides, the clearance in [2] turned out to be 34 mL/min/kg. The EC50 in series [3] was 0.215 µM; in series [6] it was 0.0985 µM; in series [7] it was 0.088 µM; in series [10], 0.628 µM; in series [13], 0.207 µM. Besides, the Tmax in [4] is 3.3 h. Further, the level, % of control at 30 mg/kg in series [5] is 54%. For the same compound, the ED50 in series [8] is 8 mg/kg. Also, the Cmax in [9] was 3080 ng/mL. Further, in [11], the bioavailability is 17%. The Imax in series [12] was determined as 91%; in series [16], 76%. Besides, the inhibitory constant (Ki) in [14] is 1.83 µM; in [15], 0.00164 µM.
For the compound `CN(C)C(=O)c1ccc(-c2ccc3c(n2)Oc2ccccc2[C@H]3C(C)(C)C(=O)Nc2nncs2)cc1F`, the Activity entry in series [1] is “Dose-dependent effect”. This compound also came in with a clearance in series [2] of 49.5 mL/min/kg. Besides, the EC50 in series [3] turned out to be 0.189 µM; in series [6], 0.242 µM; in series [7] it was 0.15 µM; in series [10] it was 1.14 µM; in series [13] it was 0.044 µM. Also, in series [4], the Tmax came out at 1.7 h. Besides, the level, % of control at 30 mg/kg in series [5] was determined as 42%. Besides, the ED50 in [8] worked out at 17 mg/kg. In series [9], this compound had a Cmax of 3210 ng/mL. The bioavailability in series [11] is 20%. In addition, the results for the Imax in series [12] and in series [16] were 83% and 55%, respectively. Also, the results for the inhibition constant Ki in series [14] and in series [15] were 1.53 µM and 0.00194 µM, respectively.

These data come from ChEMBL document CHEMBL1909630, “Azaxanthene based selective glucocorticoid receptor modulators: design, synthesis, and pharmacological evaluation of (S)-4-(5-(1-((1,3,4-thiadiazol-2-yl)amino)-2-methyl-1-oxopropan-2-yl)-5H-chromeno[2,3-b]pyridin-2-yl)-2-fluoro-N,N-dimethylbenzamide (BMS-776532) and its methylene homologue …” (J Med Chem, 2011).
